Active and inactive are the calls of the source. The calls are words filed in the database; no cut-off is given here.
Assays:
SN12C = assay: Cytotoxicity against human SN12C cells after 2 days by sulforhodamine B assay; format: functional; settings: 48 h
Procedure, shortened: (§1)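 NCI60 multi-dose screen, 59 human tumour lines available. Cells exposed to compound across a 5-log mol/L concentration range for 2 days, then fixed and stained with sulphorhodamine B, optical density read. Growth inhibition calculated against time-zero control and untreated cells. GI50 derived from the dose series, average of two replicates.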

CAKI-1 = assay: Cytotoxicity against human CAKI-1 cells after 2 days by sulforhodamine B assay; format: functional; settings: CAKI-1, 48 h; procedure, shortened: as §1
ACHN = assay: Cytotoxicity against human ACHN cells after 2 days by sulforhodamine B assay; format: functional; settings: 48 h; procedure, shortened: as §1
SK-OV-3 = assay: Cytotoxicity against human SKOV3 cells after 2 days by sulforhodamine B assay; format: functional; settings: SK-OV-3, 48 h; procedure, shortened: as §1
OVCAR-5 = assay: Cytotoxicity against human OVCAR5 cells after 2 days by sulforhodamine B assay; format: functional; settings: OVCAR-5, 48 h; procedure, shortened: as §1
OVCAR-4 = assay: Cytotoxicity against human OVCAR4 cells after 2 days by sulforhodamine B assay; format: functional; settings: OVCAR-4, 48 h; procedure, shortened: as §1
OVCAR-3 = assay: Cytotoxicity against human OVCAR3 cells after 2 days by sulforhodamine B assay; format: functional; settings: OVCAR-3, 48 h; procedure, shortened: as §1
IGROV-1 = assay: Cytotoxicity against human IGROV1 cells after 2 days by sulforhodamine B assay; format: functional; settings: IGROV-1, 48 h; procedure, shortened: as §1
UACC-257 = assay: Cytotoxicity against human UACC257 cells after 2 days by sulforhodamine B assay; format: functional; settings: UACC-257, 48 h
Procedure, shortened: (§2)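 NCI DTP NCI60 multi-dose screen (59 human tumour lines available). Cells exposed to compound over a 5-log mol/L concentration range for 2 days, then fixed and stained with sulphorhodamine B, with optical density read. Growth inhibition calculated relative to time-zero cells and untreated cells, giving GI50 (half-maximal growth inhibition concentration). Average of two replicates.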

SK-MEL-28 = assay: Cytotoxicity against human SK-MEL-28 cells after 2 days by sulforhodamine B assay; format: functional; settings: SK-MEL-28, 48 h; procedure, shortened: as §1
MDA-MB-435 = assay: Cytotoxicity against human MDA-MB-435 cells after 2 days by sulforhodamine B assay; format: functional; settings: MDA-MB-435, 48 h; procedure, shortened: as §1
M14 = assay: Cytotoxicity against human M14 cells after 2 days by sulforhodamine B assay; format: functional; settings: M14, 48 h; procedure, shortened: as §1
LOX IMVI = assay: Cytotoxicity against human LOXIMVI cells after 2 days by sulforhodamine B assay; format: functional; settings: 48 h; procedure, shortened: as §1
SNB-75 = assay: Cytotoxicity against human SNB75 cells after 2 days by sulforhodamine B assay; format: functional; settings: SNB-75, 48 h; procedure, shortened: as §2
SNB-19 = assay: Cytotoxicity against human SNB19 cells after 2 days by sulforhodamine B assay; format: functional; settings: SNB-19, 48 h; procedure, shortened: as §2
SF-295 = assay: Cytotoxicity against human SF295 cells after 2 days by sulforhodamine B assay; format: functional; settings: SF-295, 48 h; procedure, shortened: as §1
KM12 = assay: Cytotoxicity against human KM12 cells after 2 days by sulforhodamine B assay; format: functional; settings: KM12, 48 h; procedure, shortened: as §1
NCI-H522 = assay: Cytotoxicity against human NCI-H522 cells after 2 days by sulforhodamine B assay; format: functional; settings: NCI-H522, 48 h; procedure, shortened: as §1
COLO 205 = assay: Cytotoxicity against human COLO205 cells after 2 days by sulforhodamine B assay; format: functional; settings: COLO 205, 48 h; procedure, shortened: as §1
HOP-92 = assay: Cytotoxicity against human HOP92 cells after 2 days by sulforhodamine B assay; format: functional; settings: HOP-92, 48 h; procedure, shortened: as §1
A549 = assay: Cytotoxicity against human A549/ATCC cells after 2 days by sulforhodamine B assay; format: functional; settings: A549, 48 h; procedure, shortened: as §1
RPMI-8226 = assay: Cytotoxicity against human RPMI8226 cells after 2 days by sulforhodamine B assay; format: functional; settings: RPMI-8226, 48 h; procedure, shortened: as §1
MOLT-4 = assay: Cytotoxicity against human MOLT4 cells after 2 days by sulforhodamine B assay; format: functional; settings: MOLT-4, 48 h; procedure, shortened: as §1
K562 = assay: Cytotoxicity against human K562 cells after 2 days by sulforhodamine B assay; format: functional; settings: K562, 48 h; procedure, shortened: as §1
HL-60(TB) = assay: Cytotoxicity against human HL-60(TB) cells after 2 days by sulforhodamine B assay; format: functional; settings: HL-60, 48 h
Procedure, shortened: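 NCI60 multi-dose screen: cells exposed to compound over a 5-log mol/L concentration range for 2 days, then fixed and stained with sulphorhodamine B and optical density read. Growth inhibition calculated relative to time-zero control and untreated cells; GI50 reported as average of two replicates.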

CCRF-CEM = assay: Cytotoxicity against human CCRF-CEM cells after 2 days by sulforhodamine B assay; format: functional; settings: 48 h; procedure, shortened: as §1
MCF7 = assay: Cytotoxicity against human ER positive MCF7 cells assessed as cell viability at 1 uM after 72 hrs by MTT assay; format: functional, cell-based
Procedure, shortened: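 Lines kept in DMEM with 10% fetal bovine serum and 1% penicillin/streptomycin at 37 °C, 5% CO2. Compound applied at 1 µM for 72 h, then standard MTT reduction read-out. Viability given as mean percentage of formazan formed by treated cells relative to mock-treated cells (0.1% DMSO). Run in quadruplicate, standard error, Student's t-test.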

T47D = assay: Cytotoxicity against human T47D cells after 2 days by sulforhodamine B assay; format: functional; settings: 48 h; procedure, shortened: as §2
DU-145 = assay: Cytotoxicity against human DU145 cells after 2 days by sulforhodamine B assay; format: functional; settings: DU-145, 48 h; procedure, shortened: as §1
[1] = read-out: LC50 (the source's name)

Compound COc1cc(-c2ccc[nH]2)[nH]c1/C=C1\N=C(C)C(C(=O)CCC(=O)Oc2ccc3c(c2)CC[C@@H]2[C@@H]3CC[C@]3(C)C(=O)CC[C@@H]23)=C1C has a GI50 (SN12C) of 5.21 µM, a TGI (SN12C) of over 100 µM and a CC50 (SN12C; [1]) of over 100 µM. It also gave a GI50 (CAKI-1) of 9.05 µM, an LC50 (concentration killing 50% of the cells present at time zero) (CAKI-1) of over 100 µM and a TGI (CAKI-1) of over 100 µM. It also gave a GI50 (ACHN) of 5.83 µM, an LC50 (concentration killing 50% of cells) (ACHN) of over 100 µM and a TGI (ACHN) of over 100 µM. The GI50 (SK-OV-3) was over 100 µM, the LC50 (concentration killing 50% of starting cells) (SK-OV-3) was over 100 µM and the TGI (SK-OV-3) was over 100 µM. For the same compound, the GI50 (OVCAR-5) was 9.64 µM, the LC50 (OVCAR-5) was over 100 µM and the TGI (OVCAR-5) was over 100 µM. For the same compound, the GI50 (OVCAR-4) was 20.9 µM, the LC50 (concentration killing 50% of cells) (OVCAR-4) was over 100 µM and the TGI (OVCAR-4) was over 100 µM. For the same compound, the GI50 (OVCAR-3) was 17.6 µM, the LC50 (OVCAR-3) was over 100 µM and the TGI (OVCAR-3) was over 100 µM. For the same compound, the GI50 (IGROV-1) was 8.4 µM, the LC50 (IGROV-1) was over 100 µM and the TGI (IGROV-1) was over 100 µM. The GI50 (UACC-257) was 97.6 µM, the TGI (UACC-257) was over 100 µM and the CC50 (UACC-257; [1]) was over 100 µM. For the same compound, the GI50 (SK-MEL-28) was 75 µM, the LC50 (SK-MEL-28) was over 100 µM and the TGI (SK-MEL-28) was over 100 µM. It also gave a GI50 (MDA-MB-435) of 7.68 µM, a TGI (MDA-MB-435) of over 100 µM and a CC50 (MDA-MB-435; [1]) of over 100 µM. The GI50 (M14) was 12.4 µM, the TGI (M14) was 33.4 µM and the CC50 (M14; [1]) was 91.2 µM. The GI50 (LOX IMVI) was 1.17 µM, the LC50 (LOX IMVI) was 21.2 µM and the TGI (LOX IMVI) was 3.56 µM. It also gave a GI50 (SNB-75) of 59.1 µM, an LC50 (concentration killing 50% of starting cells) (SNB-75) of over 100 µM and a TGI (SNB-75) of over 100 µM. The GI50 (SNB-19) was 18.4 µM, the TGI (SNB-19) was over 100 µM and the CC50 (SNB-19; [1]) was over 100 µM. For the same compound, the GI50 (SF-295) was 21.4 µM, the LC50 (SF-295) was over 100 µM and the TGI (SF-295) was 85.4 µM. It also gave a GI50 (KM12) of 6.25 µM, an LC50 (KM12) of over 100 µM and a TGI (KM12) of over 100 µM. The GI50 (NCI-H522) was 4.68 µM, the LC50 (NCI-H522) was over 100 µM and the TGI (NCI-H522) was 60.1 µM. It also gave a GI50 (COLO 205) of 21.6 µM, an LC50 (concentration killing 50% of cells) (COLO 205) of over 100 µM and a TGI (COLO 205) of over 100 µM. The GI50 (HOP-92) was 2.23 µM, the TGI (HOP-92) was 19.4 µM and the CC50 (HOP-92; [1]) was over 100 µM. For the same compound, the GI50 (A549) was 2.68 µM, the LC50 (concentration giving 50% net cell kill) (A549) was over 100 µM and the TGI (A549) was over 100 µM. It also gave a GI50 (RPMI-8226) of 6.86 µM, an LC50 (concentration killing 50% of cells present at time zero) (RPMI-8226) of over 100 µM and a TGI (RPMI-8226) of over 100 µM. For the same compound, the GI50 (MOLT-4) was 2.72 µM, the TGI (MOLT-4) was over 100 µM and the CC50 (MOLT-4; [1]) was over 100 µM. For the same compound, the GI50 (K562) was 4.23 µM, the LC50 (concentration killing 50% of cells) (K562) was over 100 µM and the TGI (K562) was over 100 µM. The GI50 (HL-60(TB)) was 55.8 µM, the TGI (HL-60(TB)) was over 100 µM and the CC50 (HL-60(TB); [1]) was over 100 µM. It also gave a GI50 (CCRF-CEM) of 0.54 µM, a TGI (CCRF-CEM) of over 100 µM and a CC50 (CCRF-CEM; [1]) of over 100 µM. The Activity (MCF7) was “inactive”, the GI50 (T47D) was 15.4 µM and the LC50 (concentration killing 50% of cells) (T47D) was over 100 µM. The TGI (T47D) was over 100 µM, the GI50 (DU-145) was 1.96 µM and the LC50 (concentration killing 50% of starting cells) (DU-145) was over 100 µM. The TGI (DU-145) was over 100 µM.
